From ChEMBL document CHEMBL1255475, “Mutant prevention concentrations of four carbapenems against gram-negative rods” (2010)
Values after ≈ are worked out from the molar mass of the structure shown.

Columns and labels:
Format in all cases: functional
Escherichia coli [1] = test: Antibacterial activity against beta-lactamase-negative Escherichia coli E345 incubated up to 7 days by agar dilution method; details: E345, 168 h
Klebsiella pneumoniae [2] = test: Antibacterial activity against beta-lactamase-positive ESBL-negative Klebsiella pneumoniae E479 incubated up to 7 days by agar dilution method; details: E479, 168 h
In short: (§1)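 MPC determination: overnight cultures on blood trypticase soy agar at 35°C in air were resuspended in 0.9% saline, and CFU were counted on drug-free Mueller-Hinton agar. […] Growth was retested by agar dilution to confirm mutants. MPC was the lowest concentration preventing resistant-mutant growth.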

Klebsiella pneumoniae [3] = test: Antibacterial activity against beta-lactamase-positive ESBL-negative Klebsiella pneumoniae E477 incubated up to 7 days by agar dilution method; details: E477, 168 h
Klebsiella pneumoniae [4] = test: Antibacterial activity against beta-lactamase-positive ESBL-negative Klebsiella pneumoniae E481 incubated up to 7 days by agar dilution method; details: E481, 168 h
Klebsiella pneumoniae [5] = test: Antibacterial activity against beta-lactamase-positive ESBL-positive Klebsiella pneumoniae E453 incubated up to 7 days by agar dilution method; details: E453, 168 h
In short: (§2)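 MIC by CLSI agar dilution, with quality-control strains in each run. Beta-lactamase status was set by 30 μg cefazolin Kirby-Bauer disk diffusion. ESBL status was set by cefotaxime and ceftazidime disks (30 μg) with and without clavulanic acid (10 μg).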

Klebsiella pneumoniae [6] = test: Antibacterial activity against beta-lactamase-positive ESBL-negative Klebsiella pneumoniae E507 incubated up to 7 days by agar dilution method; details: E507, 168 h; in short: as §1
Escherichia coli [7] = test: Antibacterial activity against beta-lactamase-negative Escherichia coli E424 […] by agar dilution method
Escherichia coli [8] = test: Antibacterial activity against beta-lactamase-positive ESBL-positive Escherichia coli E459 incubated up to 7 days by agar dilution method; details: E459, 168 h; in short: as §2
Escherichia coli [9] = test: Antibacterial activity against beta-lactamase-positive ESBL-positive Escherichia coli E465 incubated up to 7 days by agar dilution method; details: E465, 168 h; in short: as §2
Escherichia coli [10] = test: Antibacterial activity against beta-lactamase-positive ESBL-negative Escherichia coli E484 incubated up to 7 days by agar dilution method; details: E484, 168 h
Klebsiella pneumoniae [11] = test: Antibacterial activity against beta-lactamase-negative Klebsiella pneumoniae E358 incubated up to 7 days by agar dilution method; details: E358, 168 h
Klebsiella pneumoniae [12] = test: Antibacterial activity against beta-lactamase-negative Klebsiella pneumoniae E419 incubated up to 7 days by agar dilution method; details: E419, 168 h
Klebsiella pneumoniae [13] = test: Antibacterial activity against beta-lactamase-negative Klebsiella pneumoniae E361 incubated up to 7 days by agar dilution method; details: E361, 168 h
Acinetobacter baumannii [14] = test: Antibacterial activity against Acinetobacter baumannii A898 assessed as mutant prevention concentration after overnight incubation
Acinetobacter baumannii [15] = test: Antibacterial activity against Acinetobacter baumannii A885 assessed as mutant prevention concentration after overnight incubation
Acinetobacter baumannii [16] = test: Antibacterial activity against Acinetobacter baumannii A903 assessed as mutant prevention concentration after overnight incubation
Klebsiella pneumoniae [17] = test: Antibacterial activity against beta-lactamase-negative Klebsiella pneumoniae E362 assessed as mutant prevention concentration after overnight incubation
Klebsiella pneumoniae [18] = test: Antibacterial activity against beta-lactamase-negative Klebsiella pneumoniae E418 assessed as mutant prevention concentration after overnight incubation
In short: (§3)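 Overnight growth on blood trypticase soy agar (35°C, air) was resuspended in 0.9% saline and counted on drug-free Mueller-Hinton agar. […] Colonies were retested by agar dilution to confirm mutants. MPC was the lowest concentration preventing resistant-mutant growth.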

Klebsiella pneumoniae [19] = test: Antibacterial activity against beta-lactamase-positive ESBL-positive Klebsiella pneumoniae E476 assessed as mutant prevention concentration after overnight incubation; in short: as §3
Klebsiella pneumoniae [20] = test: Antibacterial activity against beta-lactamase-positive ESBL-positive Klebsiella pneumoniae E475 assessed as mutant prevention concentration after overnight incubation; in short: as §3
Klebsiella pneumoniae [21] = test: Antibacterial activity against beta-lactamase-positive ESBL-negative Klebsiella pneumoniae E479 assessed as mutant prevention concentration after overnight incubation; in short: as §3
Klebsiella pneumoniae [22] = test: Antibacterial activity against beta-lactamase-positive ESBL-negative Klebsiella pneumoniae E473 assessed as mutant prevention concentration after overnight incubation; in short: as §3
Klebsiella pneumoniae [23] = test: Antibacterial activity against beta-lactamase-positive ESBL-negative Klebsiella pneumoniae E481 assessed as mutant prevention concentration after overnight incubation; in short: as §3
Klebsiella pneumoniae [24] = test: Antibacterial activity against beta-lactamase-negative Klebsiella pneumoniae E420 assessed as mutant prevention concentration after overnight incubation; in short: as §3
Pseudomonas aeruginosa [25] = test: Antibacterial activity against Pseudomonas aeruginosa P356 assessed as mutant prevention concentration after overnight incubation
Pseudomonas aeruginosa [26] = test: Antibacterial activity against Pseudomonas aeruginosa P373 assessed as mutant prevention concentration after overnight incubation
Pseudomonas aeruginosa [27] = test: Antibacterial activity against Pseudomonas aeruginosa P320 assessed as mutant prevention concentration after overnight incubation
Pseudomonas aeruginosa [28] = test: Antibacterial activity against Pseudomonas aeruginosa P327 assessed as mutant prevention concentration after overnight incubation
Pseudomonas aeruginosa [29] = test: Antibacterial activity against Pseudomonas aeruginosa P323 assessed as mutant prevention concentration after overnight incubation
Pseudomonas aeruginosa [30] = test: Antibacterial activity against Pseudomonas aeruginosa P334 assessed as mutant prevention concentration after overnight incubation
Pseudomonas aeruginosa [31] = test: Antibacterial activity against Pseudomonas aeruginosa P338 assessed as mutant prevention concentration after overnight incubation
Pseudomonas aeruginosa [32] = test: Antibacterial activity against Pseudomonas aeruginosa P352 assessed as mutant prevention concentration after overnight incubation
Pseudomonas aeruginosa [33] = test: Antibacterial activity against Pseudomonas aeruginosa P340 assessed as mutant prevention concentration after overnight incubation
Pseudomonas aeruginosa [34] = test: Antibacterial activity against Pseudomonas aeruginosa P341 assessed as mutant prevention concentration after overnight incubation
Acinetobacter baumannii [35] = test: Antibacterial activity against Acinetobacter baumannii A848 assessed as mutant prevention concentration after overnight incubation
Acinetobacter baumannii [36] = test: Antibacterial activity against Acinetobacter baumannii A911 assessed as mutant prevention concentration after overnight incubation
Acinetobacter baumannii [37] = test: Antibacterial activity against Acinetobacter baumannii A910 assessed as mutant prevention concentration after overnight incubation
Acinetobacter baumannii [38] = test: Antibacterial activity against Acinetobacter baumannii A896 assessed as mutant prevention concentration after overnight incubation
Escherichia coli [39] = test: Antibacterial activity against beta-lactamase-negative Escherichia coli E344 assessed as mutant prevention concentration after overnight incubation
Escherichia coli [40] = test: Antibacterial activity against beta-lactamase-negative Escherichia coli E350 assessed as mutant prevention concentration after overnight incubation
Escherichia coli [41] = test: Antibacterial activity against beta-lactamase-positive ESBL-positive Escherichia coli E458 assessed as mutant prevention concentration after overnight incubation; in short: as §3
Escherichia coli [42] = test: Antibacterial activity against beta-lactamase-positive ESBL-negative Escherichia coli E415 assessed as mutant prevention concentration after overnight incubation; in short: as §3
Escherichia coli [43] = test: Antibacterial activity against beta-lactamase-positive ESBL-positive Escherichia coli E465 assessed as mutant prevention concentration after overnight incubation; in short: as §3
Klebsiella pneumoniae [44] = test: Antibacterial activity against beta-lactamase-negative Klebsiella pneumoniae E357 assessed as mutant prevention concentration after overnight incubation
Klebsiella pneumoniae [45] = test: Antibacterial activity against beta-lactamase-negative Klebsiella pneumoniae E358 assessed as mutant prevention concentration after overnight incubation
Klebsiella pneumoniae [46] = test: Antibacterial activity against beta-lactamase-negative Klebsiella pneumoniae E361 assessed as mutant prevention concentration after overnight incubation

SMILES: C[C@@H](O)[C@H]1C(=O)N2C(C(=O)O)=C(S[C@@H]3CN[C@H](C(=O)N(C)C)C3)[C@H](C)[C@H]12 [MEROPENEM]
- MIC (Escherichia coli [1]): 0.03 mg/L (≈ 0.0782 µM)
- MIC (Klebsiella pneumoniae [2]): 8 mg/L (≈ 20.9 µM)
- MIC (Klebsiella pneumoniae [3]): 2 mg/L (≈ 5.22 µM)
- MIC (Klebsiella pneumoniae [4]): 1 mg/L (≈ 2.61 µM)
- MIC (Klebsiella pneumoniae [5]): 0.06 mg/L (≈ 0.156 µM)
- MIC (Klebsiella pneumoniae [6]): 4 mg/L (≈ 10.4 µM)
- MIC (Escherichia coli [7]): 0.03 mg/L (≈ 0.0782 µM)
- MIC (Escherichia coli [8]): 0.03 mg/L (≈ 0.0782 µM)
- MIC (Escherichia coli [9]): 0.06 mg/L (≈ 0.156 µM)
- MIC (Escherichia coli [10]): 1 mg/L (≈ 2.61 µM)
- MIC (Klebsiella pneumoniae [11]): 0.03 mg/L (≈ 0.0782 µM)
- MIC (Klebsiella pneumoniae [12]): 0.06 mg/L (≈ 0.156 µM)
- MIC (Klebsiella pneumoniae [13]): 0.06 mg/L (≈ 0.156 µM)
- MPC (Acinetobacter baumannii [14]): 8 µg/mL
- MPC (Acinetobacter baumannii [15]): 8 µg/mL
- MPC (Acinetobacter baumannii [16]): 8 µg/mL
- MPC (Klebsiella pneumoniae [17]): 0.125 µg/mL
- MPC (Klebsiella pneumoniae [18]): 0.125 µg/mL
- MPC (Klebsiella pneumoniae [19]): >64 µg/mL
- MPC (Klebsiella pneumoniae [20]): 32 µg/mL
- MPC (Klebsiella pneumoniae [21]): 32 µg/mL
- MPC (Klebsiella pneumoniae [22]): 16 µg/mL
- MPC (Klebsiella pneumoniae [23]): 16 µg/mL
- MPC (Klebsiella pneumoniae [24]): 0.06 µg/mL
- MPC (Pseudomonas aeruginosa [25]): >4 µg/mL
- MPC (Pseudomonas aeruginosa [26]): >8 µg/mL
- MPC (Pseudomonas aeruginosa [27]): >8 µg/mL
- MPC (Pseudomonas aeruginosa [28]): 8 µg/mL
- MPC (Pseudomonas aeruginosa [29]): 4 µg/mL
- MPC (Pseudomonas aeruginosa [30]): >4 µg/mL
- MPC (Pseudomonas aeruginosa [31]): >4 µg/mL
- MPC (Pseudomonas aeruginosa [32]): 8 µg/mL
- MPC (Pseudomonas aeruginosa [33]): 4 µg/mL
- MPC (Pseudomonas aeruginosa [34]): 8 µg/mL
- MPC (Acinetobacter baumannii [35]): 32 µg/mL
- MPC (Acinetobacter baumannii [36]): 8 µg/mL
- MPC (Acinetobacter baumannii [37]): 4 µg/mL
- MPC (Acinetobacter baumannii [38]): 4 µg/mL
- MPC (Escherichia coli [39]): 0.03 µg/mL
- MPC (Escherichia coli [40]): 0.06 µg/mL
- MPC (Escherichia coli [41]): 0.125 µg/mL
- MPC (Escherichia coli [42]): 0.125 µg/mL
- MPC (Escherichia coli [43]): >1 µg/mL
- MPC (Klebsiella pneumoniae [44]): 0.125 µg/mL
- MPC (Klebsiella pneumoniae [45]): 0.06 µg/mL
- MPC (Klebsiella pneumoniae [46]): 0.125 µg/mL
